One may read the Kd as the free concentration of one partner at which half of the binding sites on the other are occupied at equilibrium, for simple one-to-one binding. A word on the Ki: it is the equilibrium dissociation constant of an inhibitor or competing ligand from its target. A word on the half-life: it is the time in which the quantity being followed falls by half. Low values mean rapid decline, high ones slow decline.

The target in data set [1] is Albumin (Mus musculus, UniProt P07724). The data set is described as follows: Binding affinity to mouse serum albumin by fluorescence polarization assay. Format: ADME. The method, boiled down:
(§1)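 Proteins serially diluted 3/2-fold in phosphate buffer (10 mM Na2HPO4, pH 7.4, 150 mM NaCl) and mixed 1:1 with fluorescein-labelled peptide. Incubated 30 min at room temperature, then fluorescence polarization read (excitation 480 nm, emission 535 nm). KD from nonlinear regression of anisotropy against total protein concentration using a quadratic binding equation. Done at 25 °C.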
A general note: In fluorescence polarisation assays a small probe gives low polarisation when free and higher when bound to something large.

For data set [2], the target named is Albumin (Homo sapiens, UniProt P02768). The data set is described as follows: Binding affinity to human serum albumin by fluorescence polarization assay. Format: ADME. The method, boiled down:
as §1

Data set [3] has as its target T1, Urokinase-type plasminogen activator (Homo sapiens, UniProt P00749). The data set is described as follows: Inhibition of human uPA using H-Glu-Gly-Arg-pNA as substrate after 1 hr in presence of bovine serum albumin. The procedure, abridged: (§2)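 Human urinary low-molecular-weight uPA (1.5 nM) with 2-fold inhibitor dilutions (8 μM to 1.95 nM) at 25 °C. Additive: 0.1% casein (±1.5 μM hSA or mSA), 0.1% ovA or 0.1% bSA. Substrate 50 μM H-Glu-Gly-Arg-pNA; A405 initial rates over 1 h. Ki from Kiapp corrected for substrate; means of ≥3.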

For data set [4], the system named is Plasma. The data set is described as follows: (§3) Drug degradation in mouse plasma at 50 uM after 24 to 48 hrs by RP-HPLC analysis. Format: ADME, cell-free. Conditions: 50 µM. The method, boiled down:
(§4)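 Peptide spiked from 1 mM water stock into mouse plasma (final 50 μM) and incubated at 37 °C. Samples taken at 0, 24 and 48 h, mixed 1:1 with water containing 0.1% TFA and stored at −20 °C. Analysed by RP-HPLC on a C8 column with 220 nm absorbance; peaks identified by ESI-MS.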

The target of data set [5] is T1, Urokinase-type plasminogen activator. Nature of the data set: Inhibition of human uPA using H-Glu-Gly-Arg-pNA as substrate after 1 hr in presence of casein and human serum albumin. The procedure, abridged:
as §2

Data set [6] shares this target. Nature of the data set: Inhibition of human uPA. The procedure, abridged: as §2
For data set [7] the target is unchanged. The data set is described as follows: Inhibition of human uPA using H-Glu-Gly-Arg-pNA as substrate after 1 hr in presence of ovalbumin. The procedure, abridged:
as §2

Data set [8] has the same target. The data set is described as follows: Inhibition of human uPA using H-Glu-Gly-Arg-pNA as substrate after 1 hr in presence of casein and mouse serum albumin. The method, boiled down: as §2
Data set [9] shares this target. Nature of the data set: Inhibition of human uPA using H-Glu-Gly-Arg-pNA as substrate after 1 hr in presence of casein. The procedure, abridged: as §2
For data set [10], the system named is Plasma. Nature of the data set: Drug degradation in mouse plasma at 50 uM after 24 hrs by RP-HPLC analysis. It is filed as ADME, cell-free. The procedure, abridged:
as §4

The nature of data set [11]: Terminal half life in rabbit. Format: ADME, organism-based, Oryctolagus cuniculus. Conditions: in vivo.
Data set [12] in a line: Terminal half life in mouse. It is filed as ADME, organism-based. The note with it: in vivo. The method, boiled down: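 Female BALB/c mice aged 7–9 weeks, given 200 μL of 50 μM in PBS intravenously; 2–3 mice per time point. EDTA plasma sampled up to 320 min or up to 48 h. Conjugate measured by reversed-phase UFLC with fluorescence detection (ex 490, em 525 nm) and by uPA-capture ELISA with antifluorescein detection. Data fitted to a two-compartment model; t1/2 β taken.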

Data set [13] can be described thus: as §3. Conditions: read-out: Drug degradation. It is filed as ADME, cell-free. The procedure, abridged:
as §4

Starred links: 1 amine or outer side, 2 acyl side, 3 side chain; linkers in the order of their positions; H or OH if unused. Positions of bridges follow the written chain, without caps; N, C: chain ends. Residues, ends and D or L forms follow the SMILES beside them. TBMB = c1c(C[*:1])cc(C[*:3])cc1C[*:2]; mXylylene = c1cc(C[*:1])cc(C[*:2])c1; pXylylene = c1cc(C[*:2])ccc1C[*:1]

Chain of Albumin (Homo sapiens, UniProt P02768) (P02768 whole entry): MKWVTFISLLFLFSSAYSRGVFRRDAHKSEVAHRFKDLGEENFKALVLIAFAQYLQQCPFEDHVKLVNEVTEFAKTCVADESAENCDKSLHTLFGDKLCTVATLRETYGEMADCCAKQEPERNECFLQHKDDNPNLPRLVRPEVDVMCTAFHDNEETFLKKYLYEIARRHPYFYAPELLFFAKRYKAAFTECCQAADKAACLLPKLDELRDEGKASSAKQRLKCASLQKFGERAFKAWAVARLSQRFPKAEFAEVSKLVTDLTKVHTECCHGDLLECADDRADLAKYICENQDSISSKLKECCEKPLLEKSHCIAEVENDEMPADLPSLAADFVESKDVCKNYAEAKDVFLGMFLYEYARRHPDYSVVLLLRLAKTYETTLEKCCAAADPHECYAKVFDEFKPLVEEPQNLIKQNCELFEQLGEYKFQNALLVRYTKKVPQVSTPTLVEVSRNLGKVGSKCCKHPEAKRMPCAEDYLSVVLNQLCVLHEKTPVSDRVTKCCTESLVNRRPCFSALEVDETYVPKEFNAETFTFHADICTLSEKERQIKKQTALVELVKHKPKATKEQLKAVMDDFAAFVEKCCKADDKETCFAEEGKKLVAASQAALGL
Chain of Albumin (Mus musculus, UniProt P07724) (P07724 whole entry): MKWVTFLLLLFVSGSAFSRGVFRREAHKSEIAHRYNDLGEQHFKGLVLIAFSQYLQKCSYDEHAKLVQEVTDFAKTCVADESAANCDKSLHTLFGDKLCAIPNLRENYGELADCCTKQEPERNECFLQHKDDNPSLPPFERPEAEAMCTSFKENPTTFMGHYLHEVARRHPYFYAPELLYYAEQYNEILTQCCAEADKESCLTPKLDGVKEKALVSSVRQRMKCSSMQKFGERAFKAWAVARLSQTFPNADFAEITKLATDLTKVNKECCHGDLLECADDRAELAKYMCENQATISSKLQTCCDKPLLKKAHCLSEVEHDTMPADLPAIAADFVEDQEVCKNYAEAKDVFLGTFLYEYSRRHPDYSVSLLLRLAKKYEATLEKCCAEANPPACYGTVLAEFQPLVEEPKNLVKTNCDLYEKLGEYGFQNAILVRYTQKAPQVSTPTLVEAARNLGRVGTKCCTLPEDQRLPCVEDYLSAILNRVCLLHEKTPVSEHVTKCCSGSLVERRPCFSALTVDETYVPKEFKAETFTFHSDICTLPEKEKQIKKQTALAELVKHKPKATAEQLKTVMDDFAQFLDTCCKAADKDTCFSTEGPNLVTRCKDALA

Regarding `CC[C@H](C)[C@H](NC(=O)[C@H](CC(C)C)NC(=O)[C@H](CCCNC(=N)N)N[C@@H](CCCCN)C(=O)NCCCCN=[N+]=[N-])C(=O)N[C@@H](CCC(=O)O)C(=O)N[C@@H](CC(=O)O)C(=O)N[C@H](C(=O)N[C@H]1CSSC[C@@H](C(=O)N[C@@H](CC(C)C)C(=O)N[C@@H](Cc2c[nH]c3ccccc23)C(=O)N[C@@H](CCC(=O)O)C(=O)N[C@@H](CC(=O)O)C(=O)N[C@@H](CC(=O)O)C(=O)O)NC(=O)CNC(=O)[C@H](Cc2c[nH]c3ccccc23)NC(=O)[C@H](CCCNC(=N)N)NC(=O)[C@@H]2CCCN2C(=O)[C@H](CC(C)C)NC1=O)[C@@H](C)CC`, the figures for the dissociation constant (Kd) at Albumin [1] and at Albumin [2] were 24 nM and 321 nM, respectively.
For `CC(C)[C@@H]1NC(=O)[C@H](CCC(=O)O)NC(=O)[C@H](Cc2ccc(O)cc2)NC(=O)[C@H](CCCN=C(N)N)NC(=O)[C@H](CO)NC(=O)[C@@H](NC(=O)[C@H](C)N)CSCc2cc3cc(c2)CSC[C@H](NC(=O)[C@H](CC(=O)O)NC1=O)C(=O)N[C@@H](CCCN=C(N)N)C(=O)NCC(=O)N[C@@H](CCCN=C(N)N)C(=O)NCC(=O)N[C@@H](CO)C(=O)N[C@@H](C)C(=O)N[C@H](C(=O)NCC(N)=O)CSC3` (H-ACSRYEVDCRGRGSACG-NH2; linker 2-9-16 via TBMB), the Ki in data set [3] was 53 nM; in [5], 60 nM; in [6], 53 nM; in [7], 56 nM; in data set [8], 54 nM; in data set [9], 52 nM. The Stability result in the data set with Plasma [4] is on record as “Unstable”.
`CC(C)[C@@H]1NC(=O)[C@H](CCC(=O)O)NC(=O)[C@H](Cc2ccc(O)cc2)NC(=O)[C@H](CCCNC(=N)N)NC(=O)[C@H](CO)NC(=O)[C@@H](NC(=O)[C@H](C)N)CSCc2cccc(c2)CSC[C@@H](C(N)=O)NC(=O)[C@H](CC(=O)O)NC1=O` (H-ACSRYEVDC-NH2; linker 2-9 via mXylylene): the Stability entry with Plasma [10] is “Unstable”.
Turning to `C[C@@H]1NC(=O)[C@H](CO)NC(=O)CNC(=O)[C@H](CCCNC(=N)N)NC(=O)CNC(=O)[C@H](CCCNC(=N)N)NC(=O)[C@@H](N)CSCc2cccc(c2)CSC[C@@H](C(=O)NCC(N)=O)NC1=O` (H-CRGRGSACG-NH2; linker 1-8 via mXylylene), the Stability entry in the data set with Plasma [10] is “Unstable”.
In the case of `CC[C@H](C)[C@H](NC(=O)[C@H](CC(=O)O)NC(=O)[C@H](CCC(=O)O)NC(=O)[C@H](CCSC)NC(=O)[C@H](CC(C)C)NC(=O)[C@H](CCCNC(=N)N)NC(=O)[C@@H](N)CCC(N)=O)C(=O)N[C@@H](CS)C(=O)N[C@@H](CC(C)C)C(=O)N1CCC[C@H]1C(=O)N[C@@H](CCCNC(=N)N)C(=O)N[C@@H](Cc1c[nH]c2ccccc12)C(=O)NCC(=O)N[C@@H](CS)C(=O)N[C@@H](CC(C)C)C(=O)N[C@@H](Cc1c[nH]c2ccccc12)C(=O)N[C@@H](CCC(=O)O)C(=O)N[C@@H](CC(=O)O)C(=O)N[C@@H](CC(=O)O)C(=O)N[C@@H](Cc1ccccc1)C(N)=O`, the figures for the half-life in data set [11] and in data set [12] were 68.5 h and 19.7 h, respectively.
In the case of `CC(C)[C@@H]1NC(=O)[C@H](CCC(=O)O)NC(=O)[C@H](Cc2ccc(O)cc2)NC(=O)[C@H](CCCNC(=N)N)NC(=O)[C@H](CO)NC(=O)[C@@H](NC(=O)[C@H](C)N)CSCc2ccc(cc2)CSC[C@@H](C(=O)NCC(N)=O)NC(=O)[C@H](C)NC(=O)[C@H](CO)NC(=O)CNC(=O)[C@H](CCCNC(=N)N)NC(=O)CNC(=O)[C@H](CCCNC(=N)N)NC(=O)[C@H](CO)NC(=O)[C@H](CC(=O)O)NC1=O` (H-ACSRYEVDSRGRGSACG-NH2; linker 2-16 via pXylylene), the metabolised at 50 µM in [13] worked out at 60%.
As to `CC(C)[C@H](NC(=O)[C@H](CCC(=O)O)NC(=O)[C@H](Cc1ccc(O)cc1)NC(=O)[C@H](CCCNC(=N)N)NC(=O)[C@H](CO)NC(=O)[C@H](CO)NC(=O)[C@H](C)N)C(=O)N[C@@H](CC(=O)O)C(=O)N[C@@H](CO)C(=O)N[C@@H](CCCNC(=N)N)C(=O)NCC(=O)N[C@@H](CCCNC(=N)N)C(=O)NCC(=O)N[C@@H](CO)C(=O)N[C@@H](C)C(=O)N[C@@H](CO)C(=O)NCC(N)=O` (H-ASSRYEVDSRGRGSASG-NH2), in the data set with Plasma [4], the Stability result was “Unstable”.
